Data on eleven compounds can be found in ChEMBL document CHEMBL1124528, “Tetrahydrothiadiazoloisoquinolines: synthesis and inhibition of phenylethanolamine-N-methyltransferase” (J Med Chem, 1989).

For assay [1], the system named is Phenylethanolamine N-methyltransferase (rabbit). As to the kind of experiment: Ability to inhibit rabbit adrenal PNMT norepinephrine to epinephrine (E13), in vitro, at 10 e-6 M. The conditions noted are these: Oryctolagus cuniculus.
For assay [2] the test system is unchanged. As to the kind of experiment: Ability to inhibit rabbit adrenal PNMT norepinephrine to epinephrine (E13), in vitro, at 10 e-4 M compound concentration. The note with it: Oryctolagus cuniculus.
The test system is the same in assay [3]. As to the kind of experiment: Ability to inhibit rabbit adrenal phenylethanolamine N-methyl-transferase norepinephrine to epinephrine (E13), in vitro, at 10 e-6 M. The note with it: Oryctolagus cuniculus.
The subject of assay [4] is Mus musculus. As to the kind of experiment: Maximum inactive dose that causes decrease in endogenous adrenal epinephrine/norepinephrine ratio, when administered perorally in mice.
The next assay deals with Rattus norvegicus. As to the kind of experiment: Ability to inhibit [3H]epinephrine biosynthesis was determined in the adrenal medulla of rats by administering 3 mg/kg of compound orally. The assay is classed as functional. The conditions noted are these: po.
For assay [5], the system named is Mus musculus. As to the kind of experiment: Minimum active dose that causes decrease in endogenous epinephrine/norepinephrine ratio, when administered perorally in mice. The assay is classed as functional. An outline of the steps:
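Mice given compound orally, b.i.d., as chronic dosing, then adrenal gland E and NE content measured to give the E/NE ratio. Minimum active dose is the lowest dose giving p < 0.05 vs control by Student's t test.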

Assay [6] deals with Mus musculus. As to the kind of experiment: Minimum active dose that causes decrease in endogenous adrenal epinephrine/norepinephrine ratio, when administered perorally in mice. The format is functional. In short, it runs like this:
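Mice dosed orally b.i.d. (chronic administration), then adrenal E and NE content measured and the decrease in E/NE ratio determined. Minimum active dose is the lowest dose significant at p < 0.05 versus control by Student's t test.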

As for `Oc1nc2c3c(ccc2[nH]1)CCNC3`, the inhibition in assay [1] is 1%; in assay [2], 4%. The compound `c1cc2[nH]nnc2c2c1CCNC2` showed an inhibition in assay [3] of 20%. In the case of `Oc1nc2c3c(ccc2s1)CCNC3`, the inhibition in assay [1] turned out to be 3%; in assay [2], 37%. `c1nc2c3c(ccc2[nH]1)CCNC3`: the inhibition in assay [3] is 0%. On to `Nc1nc2ccc3c(c2s1)CNCC3`, for which the figures for the inhibition in assay [1] and in assay [2] were 15% and 41%, respectively. As for `Clc1cc2snnc2c2c1CCNC2`, the inhibition was 51% in assay [1] and 98% in assay [2]. In the case of `c1nc2ccc3c(c2s1)CNCC3`, the inhibition in assay [3] was 24%.

Consider `Cl.Clc1ccc2c(c1Cl)CNCC2`, for which the MID in the assay on Mus musculus [4] turned out to be 2.5 mg/kg. The same compound showed an inhibition in vivo at 3 mg/kg in the assay with Rattus norvegicus of 50%. For the same compound, the MAD with Mus musculus [5] came to 5 mg/kg.

Take `Cl.c1cc2snnc2c2c1CCNC2`: in the assay on Mus musculus [4], the MID was 6.25 mg/kg. Further, in the assay on Rattus norvegicus, at 3 mg/kg the inhibition in vivo was 87%. In the assay on Mus musculus [6], the MAD is 12.5 mg/kg. In assay [3], `c1cc2nnsc2c2c1CCNC2` had an inhibition of 91%.

In assay [3], `c1ccc2c3c(ccc2c1)CCNC3` gave an inhibition of 14%.
